ChEMBL document CHEMBL1926616, “Design, synthesis and biological evaluation of novel glycosylated diphyllin derivatives as topoisomerase II inhibitors” (Eur J Med Chem, 2012)
The source made the active and inactive calls. No cut-off for these calls is given here.

Tests used:
HCT-116 [1] = experiment: Cytotoxicity against human HCT116 cells after 72 hrs by sulforhodamine B and MTT assay; assay type: functional, cell-based; conditions: HCT-116, 72 h
How it was run: (§1)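 Log-phase cells were plated overnight and exposed for 72 h to a 5-concentration gradient, in triplicate wells. SRB arm: 10% cold TCA fixation for 1 h at 4 °C, 4 mg/ml SRB in 1% acetic acid for 15 min, dye dissolved in 10 mM Tris-HCl, read at 520 nm. MTT arm: 5 mg/mL MTT for 4 h at 37 °C, SDS-isobutanol-HCl solubilisation for 12–20 h, read at 570 nm. IC50 by Logit method from at least 3 independent tests.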

MCF7 = experiment: Cytotoxicity against human MCF7 cells after 72 hrs by sulforhodamine B and MTT assay; assay type: functional, cell-based; conditions: MCF7, 72 h; how it was run: as §1
KB [2] = experiment: Cytotoxicity against human KB cells after 72 hrs by sulforhodamine B and MTT assay; assay type: functional, cell-based; how it was run: as §1
KB [3] = experiment: Cytotoxicity against vincristine-selected multi drug-resistant human KB cells after 72 hrs by sulforhodamine B and MTT assay; assay type: functional, cell-based
How it was run: (§2)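 Log-phase cells were seeded, preincubated (overnight for SRB, 24 h for MTT), then given a five-concentration gradient in triplicate wells for 72 h. For MTT, reagent was added for 4 h at 37 °C, solubilized in SDS-isobutanol-HCl for 12-20 h, and read at 570 nm. IC50 was derived by the Logit method from at least 3 independent tests.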

K562 [4] = experiment: Cytotoxicity against human K562 cells after 72 hrs by sulforhodamine B and MTT assay; assay type: functional, cell-based; conditions: K562, 72 h; how it was run: as §2
K562 [5] = experiment: Cytotoxicity against adriamycin-selected multi drug-resistant human K562 cells after 72 hrs by sulforhodamine B and MTT assay; assay type: functional, cell-based; conditions: K562, 72 h; how it was run: as §2
KB [6] = experiment: Resistance index, ratio of IC50 for vincristine-selected multi drug-resistant human KB cells to IC50 for human KB cells; assay type: functional
How it was run: (§3)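 Resistance factor is the IC50 in the resistant line divided by the IC50 in the parental line. Both IC50s come from 72 h SRB/MTT growth-inhibition assays, derived by the Logit method from at least 3 independent tests.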

K562 [7] = experiment: Resistance index, ratio of IC50 for adriamycin-selected multi drug-resistant human K562 cells to IC50 for human K562 cells; assay type: functional; how it was run: as §3
[8] = target: DNA topoisomerase 2-alpha (Homo sapiens) (UniProt P11388); experiment: Inhibition of human topoisomerase 2-mediated decatenation of kinetoplast DNA at 100 uM after 15 mins by agarose gel electrophoresis
How it was run: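 ATP-dependent kDNA decatenation by 1 unit Topo II in 50 mM Tris-HCl pH 7.7, 50 mM KCl, 5 mM MgCl2, 1 mM ATP, 0.5 mM DTT, 0.5 mM EDTA and BSA, run for 15 min at 37 °C. Stopped with 10% SDS, then run on 1% agarose in TAE at 4 V/cm for 1 h and stained with ethidium bromide.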

HL-60 [9] = experiment: Cell cycle arrest in human HL60 cells assessed as accumulation at G0/G1 phase at 1 uM after 24 hrs using propidium iodide stain by FACS-flow cytometry (reference value: 39%); assay type: functional
HL-60 [10] = experiment: Cell cycle arrest in human HL60 cells assessed as accumulation at G0/G1 phase at 10 uM after 24 hrs using propidium iodide stain by FACS-flow cytometry (reference value: 39%); assay type: functional
HL-60 [11] = experiment: Cell cycle arrest in human HL60 cells assessed as accumulation at S phase at 1 uM after 24 hrs using propidium iodide stain by FACS-flow cytometry (reference value: 38.4%); assay type: functional
HL-60 [12] = experiment: Cell cycle arrest in human HL60 cells assessed as accumulation at S phase at 10 uM after 24 hrs using propidium iodide stain by FACS-flow cytometry (reference value: 38.4%); assay type: functional
HL-60 [13] = experiment: Cell cycle arrest in human HL60 cells assessed as accumulation at G2/M phase at 1 uM after 24 hrs using propidium iodide stain by FACS-flow cytometry (reference value: 22.6%); assay type: functional
HL-60 [14] = experiment: Cell cycle arrest in human HL60 cells assessed as accumulation at G2/M phase at 10 uM after 24 hrs using propidium iodide stain by FACS-flow cytometry (reference value: 22.6%); assay type: functional
HL-60 [15] = experiment: Induction of apoptosis in human HL60 cells assessed as DNA fragmentation at 10 uM after 36 hrs by gel electrophoresis; assay type: functional, cell-based
How it was run: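 HL-60 cells were seeded and exposed to compound for 36 h. Harvested cells were lysed with an equal volume of 1.2% SDS, and the fragmented DNA was extracted and resolved by gel electrophoresis.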

HCT-116 [16] = experiment: Cell cycle arrest in human HCT116 cells assessed as accumulation at G0/G1 phase at 1 to 10 uM after 24 hrs using propidium iodide stain by FACS-flow cytometry; assay type: functional, cell-based
HCT-116 [17] = experiment: Cell cycle arrest in human HCT116 cells assessed as accumulation at G2/M phase at 1 to 10 uM after 24 hrs using propidium iodide stain by FACS-flow cytometry; assay type: functional, cell-based
HL-60 [18] = experiment: Cell cycle arrest in human HL60 cells assessed as accumulation at G0/G1 phase at 1 to 10 uM using propidium iodide stain by FACS-flow cytometry; assay type: functional, cell-based; conditions: TDE = time-dependent effect
HL-60 [19] = experiment: Cell cycle arrest in human HL60 cells assessed as accumulation at G2/M phase at 1 to 10 uM using propidium iodide stain by FACS-flow cytometry; assay type: functional, cell-based; conditions: TDE = time-dependent effect
HL-60 [20] = experiment: Cell cycle arrest in human HL60 cells assessed as accumulation at G0/G1 phase after 24 hrs using propidium iodide stain by FACS-flow cytometry; assay type: functional, cell-based
HL-60 [21] = experiment: Cell cycle arrest in human HL60 cells assessed as accumulation at G2/M phase after 24 hrs using propidium iodide stain by FACS-flow cytometry; assay type: functional, cell-based
HCT-116 [22] = experiment: Cell cycle arrest in human HCT116 cells assessed as accumulation at G0/G1 phase at 1 to 10 uM using propidium iodide stain by FACS-flow cytometry; assay type: functional, cell-based; conditions: TDE = time-dependent effect
HCT-116 [23] = experiment: Cell cycle arrest in human HCT116 cells assessed as accumulation at G2/M phase at 1 to 10 uM using propidium iodide stain by FACS-flow cytometry; assay type: functional, cell-based; conditions: TDE = time-dependent effect
HCT-116 [24] = experiment: Cell cycle arrest in human HCT116 cells assessed as accumulation at G0/G1 phase after 24 hrs using propidium iodide stain by FACS-flow cytometry; assay type: functional, cell-based
HCT-116 [25] = experiment: Cell cycle arrest in human HCT116 cells assessed as accumulation at G2/M phase after 24 hrs using propidium iodide stain by FACS-flow cytometry; assay type: functional, cell-based

Chain of DNA topoisomerase 2-alpha (Homo sapiens) (P11388 whole entry): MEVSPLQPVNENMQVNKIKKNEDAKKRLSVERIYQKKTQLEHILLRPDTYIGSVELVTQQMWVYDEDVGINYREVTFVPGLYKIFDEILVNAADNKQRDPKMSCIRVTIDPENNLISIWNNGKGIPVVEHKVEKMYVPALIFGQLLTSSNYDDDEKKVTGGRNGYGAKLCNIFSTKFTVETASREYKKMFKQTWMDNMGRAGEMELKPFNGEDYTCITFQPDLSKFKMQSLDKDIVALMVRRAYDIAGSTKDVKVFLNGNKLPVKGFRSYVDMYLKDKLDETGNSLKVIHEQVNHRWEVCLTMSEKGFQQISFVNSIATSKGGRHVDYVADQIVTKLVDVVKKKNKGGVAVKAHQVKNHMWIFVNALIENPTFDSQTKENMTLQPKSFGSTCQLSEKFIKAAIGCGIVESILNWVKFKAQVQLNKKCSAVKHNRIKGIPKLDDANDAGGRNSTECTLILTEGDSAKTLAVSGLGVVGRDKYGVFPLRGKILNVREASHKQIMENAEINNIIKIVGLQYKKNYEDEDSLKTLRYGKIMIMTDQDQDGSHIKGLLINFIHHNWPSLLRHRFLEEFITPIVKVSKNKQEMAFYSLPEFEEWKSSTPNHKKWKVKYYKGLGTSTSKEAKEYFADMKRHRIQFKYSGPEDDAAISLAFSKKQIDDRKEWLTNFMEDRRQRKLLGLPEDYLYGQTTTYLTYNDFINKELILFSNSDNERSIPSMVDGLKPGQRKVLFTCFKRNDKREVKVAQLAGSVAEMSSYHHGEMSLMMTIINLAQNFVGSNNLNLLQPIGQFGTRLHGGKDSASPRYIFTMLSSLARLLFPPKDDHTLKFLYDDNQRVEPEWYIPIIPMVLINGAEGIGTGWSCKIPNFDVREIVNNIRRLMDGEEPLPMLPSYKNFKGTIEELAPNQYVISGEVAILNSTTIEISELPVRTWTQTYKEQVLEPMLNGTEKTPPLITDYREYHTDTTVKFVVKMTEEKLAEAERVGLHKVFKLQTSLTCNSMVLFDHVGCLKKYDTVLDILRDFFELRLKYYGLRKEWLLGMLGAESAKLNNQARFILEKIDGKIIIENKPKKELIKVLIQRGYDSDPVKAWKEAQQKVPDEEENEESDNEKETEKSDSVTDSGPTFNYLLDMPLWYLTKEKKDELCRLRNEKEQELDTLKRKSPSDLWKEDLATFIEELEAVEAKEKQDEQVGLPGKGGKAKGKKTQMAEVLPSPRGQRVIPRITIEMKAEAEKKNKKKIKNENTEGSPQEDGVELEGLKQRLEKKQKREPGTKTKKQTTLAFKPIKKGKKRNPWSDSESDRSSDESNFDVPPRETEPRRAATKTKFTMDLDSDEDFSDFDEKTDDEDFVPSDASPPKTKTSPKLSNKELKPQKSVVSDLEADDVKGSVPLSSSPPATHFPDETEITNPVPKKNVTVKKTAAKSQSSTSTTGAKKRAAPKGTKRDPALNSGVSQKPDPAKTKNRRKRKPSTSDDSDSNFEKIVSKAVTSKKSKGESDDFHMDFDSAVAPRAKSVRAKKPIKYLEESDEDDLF

COc1cc2c(O[C@@H]3O[C@H](C)[C@@H](OC(C)=O)[C@H](OC(C)=O)[C@H]3OC(C)=O)c3c(c(-c4ccc5c(c4)OCO5)c2cc1OC)C(=O)OC3
IC50 (HCT-116 [1]): 270 nM
IC50 (MCF7): 380 nM
IC50 (KB [2]): 440 nM
IC50 (KB [3]): 1320 nM
IC50 (K562 [4]): 808 nM
IC50 (K562 [5]): 7660 nM
Ratio IC50 (KB [6]): 3
Ratio IC50 (K562 [7]): 9.5
inhibition [8]: Active
Activity (HL-60 [9]): 46.4%
Activity (HL-60 [10]): 55%
Activity (HL-60 [11]): 36.3%
Activity (HL-60 [12]): 19.3%
Activity (HL-60 [13]): 17.4%
Activity (HL-60 [14]): 25.7%
Activity (HL-60 [15]): Active
Activity (HCT-116 [16]): Active
Activity (HCT-116 [17]): Active
Activity (HL-60 [18]): tde
Activity (HL-60 [19]): tde
Activity (HL-60 [20]): Dose-dependent effect
Activity (HL-60 [21]): Dose-dependent effect
Activity (HCT-116 [22]): tde
Activity (HCT-116 [23]): tde
Activity (HCT-116 [24]): Dose-dependent effect
Activity (HCT-116 [25]): Dose-dependent effect
